Screens from PubChem.
Hits are enriched below; roughly 1.5% of the tested compounds scored in any of these assays.
APJ agonist: APJ receptor agonism | P35414 | activation, % at 20 µM | CHO-K1 APJ PathHunter beta-arrestin, luminescence; 0% DMSO wells, 100% apelin | 330,000 tested, 0.11% active;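 active means activation more than six SD over the plate average, tested at 20 µM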;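 further: 0% = DMSO alone and 100% = apelin-13 at 10 nM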
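Assay system: engineered CHO-K1 APJ arrestin reporter cells; Amount: 1000 CHO-K1 reporter cells seeded per well; Dosing: one dose, 20 µM compound, 1% DMSO; Times: compound stimulation 90 min at 25 °C, detection 60 min; Measured by: luminescent beta-gal fragment complementation, chemiluminescent substrate; Read-out: APJ–arrestin association signal; Controls: DMSO vs Apelin-13 10 nM.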
EBI2 block: antagonists of human EBI2 receptor | P32249 | EBI2 beta-arrestin recruitment, luminescence, 7a,25-OHC stimulated | inhibition, % at 5 µM | 360,000 tested, 0.81% active | AID 651636; in the data active means inhibition above about 38%;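 further: enzyme fragment complementation signal reports receptor beta-arrestin coupling in cells; 0% = agonist plus DMSO wells and 100% = wells without agonist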
CXCR6 block: blocks human CXCR6 beta-arrestin recruitment | CHO-K1 PathHunter CXCR6 beta-arrestin, luminescence | inhibition, % at 20 µM | 360,000 tested, 0.36% active | AID 602244; in the data active means inhibition above about 34%, passing the limit was not always enough;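 further: antagonist mode with CXCL16 agonist at 10 nM final; 0% = 10 nM CXCL16 with DMSO and 100% = unstimulated wells without agonist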
Target sequence (O00574 whole entry, looked up): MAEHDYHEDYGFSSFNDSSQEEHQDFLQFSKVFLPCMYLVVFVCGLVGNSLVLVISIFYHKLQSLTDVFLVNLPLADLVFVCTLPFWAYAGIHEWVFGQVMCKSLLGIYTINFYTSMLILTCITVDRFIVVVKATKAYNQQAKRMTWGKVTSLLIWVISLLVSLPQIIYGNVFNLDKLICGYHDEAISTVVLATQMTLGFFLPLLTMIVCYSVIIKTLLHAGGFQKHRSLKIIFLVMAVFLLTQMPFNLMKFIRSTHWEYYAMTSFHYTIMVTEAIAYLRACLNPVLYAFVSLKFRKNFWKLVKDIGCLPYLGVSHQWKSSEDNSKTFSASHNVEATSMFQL
APJ antagonist: antagonists of human APJ apelin receptor | CHO-K1 APJ beta-arrestin complementation, luminescence | AID 2521 | inhibition, % at 20 µM | 330,000 tested, 0.32% active;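 active means inhibition above about 40% at 20 µM, limit read from the data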;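 further: cells challenged with 10 nM apelin-13 agonist together with compound; plate controls were apelin-13 plus DMSO wells for no effect and DMSO wells lacking apelin-13 for full effect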
CCR6 antag: CCR6 (human) receptor antagonism | P51684 | CHO-K1 CCR6 PathHunter beta-arrestin, luminescence, CCL20-stimulated | inhibition, % at 20 µM | 340,000 tested, 0.49% active | AID 493098;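 active means compounds whose inhibition of the agonist-driven luminescence signal at 20 µM reaches about 50%, limit read from the data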;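 further: cells stimulated with CCL20 at 14 nM final; plate controls were DMSO with CCL20 for no effect and DMSO without agonist for full effect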
APJ ag confirm: APJ receptor agonism confirmation. shares compounds with APJ agonist. CHO-K1 APJ PathHunter beta-arrestin, luminescence. activation, % at 20 µM. 310 tested, 10% active. AID 2764;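 active means activation above 40%, taking the highest of four retests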;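 further: plate controls were DMSO wells for no effect and apelin-13 at 10 nM for full effect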
The depositor's hits bear a star; . = no result given.

SMILES	APJ agonist	EBI2 block	CXCR6 block	APJ antagonist	CCR6 antag	APJ ag confirm
CCN1CCN(C(=O)c2cc3ccc(OC)cc3[nH]2)CC1	-2.3	23.7	0.6	7.3	1.2	.
O/N=C(/c1ccc(F)cc1)C1CC1c1c(F)cccc1Cl (stereo unspecified)	-0.7	12.3	13.4	-22.6	10.0	.
CN(CC(=O)Nc1c(Cl)cccc1Cl)C(=O)C1CC(=O)N(Cc2ccccc2)C1 (stereo unspecified)	-3.4	3.4	-10.2	3.8	7.5	.
Cc1cc(NC(=O)CCN2C(=O)C3C4CCC(C4)C3C2=O)c(C)cc1Br (stereo unspecified)	-2.7	8.3	-9.8	12.2	-5.9	.
Cc1cccc(Cn2c(NC3CCCC3)nc3c2c(=O)[nH]c(=O)n3C)c1	.	24.2	3.4	.	.	.
COC(=O)[C@@H](NCc1ccc(OC)c(B(O)O)c1)C(C)C	.	-4.1	-3.2	.	1.1	.
Cc1cc(/C=C2\NC(=S)NC2=O)c(C)n1-c1cccnc1	-0.9	-4.9	-3.8	-17.5	2.2	.
Cc1nn(Cc2ccc(F)cc2)c(C)c1NC(=O)c1cnn2c1NC(c1ccccc1)CC2C(F)(F)F (stereo unspecified)	-1.1	0.2	-14.3	-15.2	-9.1	.
CCOC(=O)c1ccc(NC(=O)c2cccc(S(=O)(=O)N3CCOCC3)c2)cc1	13.7*	1.3	-25.9	-20.1	1.0	17.3
O=C(Nc1ccc(N2CCN(C(=O)c3cccs3)CC2)cc1)c1ccc([N+](=O)[O-])o1	29.4*	13.1	-0.2	-94.4	.	5.9
O=C(COc1ccccc1[N+](=O)[O-])Nc1ccc(N2CCN(C(=O)c3cccs3)CC2)cc1	16.5*	-25.9	2.9	-19.5	-17.4	23.7
CCC(C)c1ccc(S(=O)(=O)N2CCN(S(=O)(=O)c3ccc(NC(C)=O)cc3)CC2)cc1 (stereo unspecified)	0.3	4.5	-1.2	-0.3	5.3	.
Cc1ccc(N2C(=O)/C(=C\c3ccc(C(C)C)cc3)N=C2SC2CCOC2=O)cc1 (stereo unspecified)	-2.3	5.4	8.2	5.4	16.6	.
OC(CN1CCN(c2ncc(C(F)(F)F)cc2Cl)CC1)c1ccccc1 (stereo unspecified)	-2.5	-0.3	-8.2	-2.1	0.8	.
O=S(=O)(Nc1ccc(-c2cn3c(n2)SCC3)cc1)c1ccccc1F	-4.1	-1.0	-2.4	1.2	15.5	.
COc1ccc(COC(=O)C2=C(C)NC(=O)NC2c2ccc(F)cc2)cc1 (stereo unspecified)	23.1*	-8.4	2.3	-7.1	-19.8	12.1
COCCNc1nc(NCCOC)c2sc(-c3ccccc3)cc2n1	.	12.3	2.8	.	.	.
O=C(CSc1n[nH]c(=O)n1C1CC1)Nc1cc(Cl)ccc1Oc1ccccc1	12.5*	-8.8	-11.1	-16.1	-5.2	20.3
O=C(/C=C/c1ccco1)N1CCN(c2ccccc2)CC1	-1.0	2.5	2.4	12.7	8.7	.
COc1ccc2[nH]c3c(=O)n(/N=C/[C@H]4C(C)C=C(C)CC4C)c(=O)[nH]c3c2c1 (stereo partly specified)	23.9*	-7.9	-11.5	-29.7	-2.0	27.6
Oc1ccc(/C=N/Nc2ccnc3cc(Cl)ccc23)cc1O	15.3*	8.8	-11.5	-55.6	22.4	16.3
Clc1cccc(Cl)c1CSc1nnc(-c2ccncc2)s1	69.5*	-52.9	-8.5	-18.1	-17.0	27.2
O=[N+]([O-])c1ccc2nc(-c3ccc(Cl)cc3)[nH]c2c1	13.5*	10.9	-5.8	-15.4	-23.5	30.9
COc1cc(/C=C/c2ccc3cccc(O)c3n2)cc(Br)c1OC	-5.8	9.9	23.4	21.1	33.9	.
N#C/C(=C\c1ccc([N+](=O)[O-])o1)c1nc2ccccc2[nH]1	42.1*	.	.	-15.3	3.3	6.5
O=C(Cc1c[nH]c2ccccc12)NCc1ccc(Cl)cc1	-0.1	31.9	3.7	-5.2	2.2	.
Cc1ccc2nc(/C(C#N)=C\c3ccc([N+](=O)[O-])o3)[nH]c2c1	94.7*	37.4	-0.6	-45.1	-21.1	12.5
C[C@H]1CN([C@@H](C)CO)C(=O)CCCn2nncc2CO[C@H]1CN(C)S(=O)(=O)c1cccc(F)c1	.	-5.9	0.3	.	.	.
COC(=O)c1ccc2c(=O)n(CCCCCC(=O)N3CCN(c4ccc(F)cc4)CC3)c(=O)[nH]c2c1	46.8*	-33.9	-9.9	-35.4	-8.2	35.2
